PMC6910256 (Journal of photochemistry and photobiology. A, Chemistry, 2019)
Where two headings read alike, the source gives them in different places.

Tests used:
DUSP5 PD [1] = biological target: T1, DUSP5 PD (Homo sapiens, UniProt Q16690); assay: Spectral analysis of other xanthene dyes binding to DUSP5 PD protein; conditions: 4 μM compound, 4 μM protein
T1 sequence (Q16690 178-319 limits assumed): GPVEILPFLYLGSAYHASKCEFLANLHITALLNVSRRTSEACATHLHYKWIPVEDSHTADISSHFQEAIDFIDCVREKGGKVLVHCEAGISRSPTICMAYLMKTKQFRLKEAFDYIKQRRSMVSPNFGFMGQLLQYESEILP
Outline: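 Each test compound at 4 μM in assay buffer, without or with 1 mM DTT, in 2 mL quartz cuvettes. Absorbance was scanned at 1 nm intervals from 400 to 600 nm. DUSP5 PD was then added to a final 4 μM and the sample rescanned. Blanks were buffer with or without DTT, plus buffer with 4 μM protein. Spectra without protein were subtracted from spectra with protein to give difference spectra.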

DUSP5 PD [2] = biological target: T1, DUSP5 PD; assay: Reaction progress curve analysis of irreversible DUSP5 PD inactivation; assay type: biochemical; conditions: for fold less effective than merbromin (time-dependent inhibition): absence of DTT
Nephelometry = assay type: physicochemical; conditions: assay buffer pH 7.5 without vs with 1 mM DTT
Outline: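 Aggregation was tested in 96-well plates using substrate-free assay buffer at pH 7.5, without or with 1 mM DTT. Serially diluted compound was added to give final concentrations of 1–100 μM or 1–300 μM, depending on compound.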

ulcerative hemangioma = conditions: topical use in the clinic; cited from earlier work
DUSP5 PD [3] = biological target: T1, DUSP5 PD; assay: DUSP5 phosphatase domain pNPP assay, IC50 from initial velocities; assay type: biochemical
Outline: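 Recombinant DUSP5 phosphatase domain in 100 mM Tris, 100 mM NaCl, 5 mM MgCl2, pH 7.5, without or with 1 mM DTT, using 5 mM pNPP (near Km). Compound was serially diluted and enzyme added from a 25 μM stock. After 0, 30 or 60 min dark incubation, A405 was read every 30 s for 10 min at 25°C. Blank-subtracted slopes were normalised to vehicle controls and fitted to equation 2. Three or four trials of triplicate wells.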

[4] = cited from earlier work
[5] = biological target: T2, GST-DUSP5 (full length DUSP5, pERK substrate) (Homo sapiens, UniProt Q16690); assay: In vitro ERK dephosphorylation Western blot assay; assay type: biochemical
T2 sequence (Q16690 1-384): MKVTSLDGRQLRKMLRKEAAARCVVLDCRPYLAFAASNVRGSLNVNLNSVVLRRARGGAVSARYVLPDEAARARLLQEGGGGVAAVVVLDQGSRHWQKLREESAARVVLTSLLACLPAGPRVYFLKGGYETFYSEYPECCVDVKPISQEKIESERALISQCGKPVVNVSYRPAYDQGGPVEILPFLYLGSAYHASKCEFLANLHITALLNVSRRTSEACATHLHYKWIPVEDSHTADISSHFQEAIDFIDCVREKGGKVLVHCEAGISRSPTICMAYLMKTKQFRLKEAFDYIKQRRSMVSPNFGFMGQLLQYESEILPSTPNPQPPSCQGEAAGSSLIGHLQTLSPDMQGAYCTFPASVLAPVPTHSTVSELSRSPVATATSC

DUSP5 PD [6] = biological target: T1, DUSP5 PD; assay: Steady-state competitive inhibition kinetics; assay type: biochemical; conditions: vs pNPP
Outline: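 Initial DUSP5 PD velocities were measured across 3–81 mM pNPP and 0–30 μM test compound, in assay buffer with 1 mM DTT. The data were fitted globally to a steady-state competitive inhibition model (equation 5), giving Vmax, Km and Ki ± SE.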

GST-DUSP5 = biological target: T3, GST-DUSP5 (Homo sapiens, UniProt Q16690); assay: Prestwick drug library pNPP enzyme assay screen; assay type: biochemical; conditions: 50 μM drug, 5 mM pNPP
T3 sequence (Q16690 178-319 limits assumed): T1 sequence (Q16690 178-319 limits assumed)

[7] = with 1 mM DTT, summary of data sets (Table 2)
[8] = without DTT, summary of data sets (Table 2)
[9] = IC50 against DUSP5 PD activity, with 1 mM DTT, 30 min incubation, mean ± SD
[10] = IC50 against DUSP5 PD activity, with 1 mM DTT, 60 min incubation, mean ± SD
[11] = IC50 against DUSP5 PD activity, without DTT, 30 min incubation, mean ± SD
[12] = IC50 against DUSP5 PD activity, without DTT, 60 min incubation, mean ± SD

For `O=C1OC2(c3cc(Br)c(O)cc3Oc3cc(O)c(Br)cc32)c2ccccc21` [2’,7’-dibromofluorescein], the “spectral shift upon addition of DUSP5 PD protein” value (“spectral shift upon addition” below) (DUSP5 PD [1]; with 1 mM DTT) was “shifted slightly”, the “spectral shift upon addition” value (DUSP5 PD [1]; without DTT) was “shifted slightly” and the “Inhibitor mechanism (irreversible inactivation)” value (“Inhibitor mechanism” for short) (DUSP5 PD [2]; with 1 mM DTT) was “single-step”. The kinact/KI (DUSP5 PD [2]; [7]) was 0.84 ± 0.07 M⁻¹ s⁻¹, the “Inhibitor mechanism” value (DUSP5 PD [2]; without DTT) was “single-step” and the kinact/KI (DUSP5 PD [2]; [8]) was 2.40 ± 0.48 M⁻¹ s⁻¹.
For `O=C1OC2(c3cc(Cl)c(O)cc3Oc3cc(O)c(Cl)cc32)c2ccccc21` [2’,7’-dichlorofluorescein], the “spectral shift upon addition” value (DUSP5 PD [1]; with 1 mM DTT) was “no spectral differences”, the “spectral shift upon addition” value (DUSP5 PD [1]; without DTT) was “no spectral differences” and the “Inhibitor mechanism” value (DUSP5 PD [2]; with 1 mM DTT) was “single-step”. The kinact/KI (DUSP5 PD [2]; [7]) was 0.14 ± 0.02 M⁻¹ s⁻¹, the “Inhibitor mechanism” value (DUSP5 PD [2]; without DTT) was “single-step” and the kinact/KI (DUSP5 PD [2]; [8]) was 0.41 ± 0.06 M⁻¹ s⁻¹.
In the case of `O=C1OC2(c3ccccc31)c1cc(Br)c(O)c(Br)c1Oc1c2cc(Br)c(O)c1Br` [Eosin Y, 2’,4’,5’,7’-tetrabromofluorescein], the “effect of DTT addition on compound aggregation” value (Nephelometry) is reported as “little effect”, the “spectral shift upon addition” value (DUSP5 PD [1]; with 1 mM DTT) is reported as “not diminished” and the “spectral shift upon addition” value (DUSP5 PD [1]; without DTT) is reported as “spectrally shifted”. The “efficacy in ulcerative hemangioma patients” value (ulcerative hemangioma) was “showed efficacy”, the IC50 (DUSP5 PD [3]; [9]) was greater than 100 µM and the IC50 (DUSP5 PD [3]; [10]) was greater than 100 µM. For the same molecule, the IC50 (DUSP5 PD [3]; [11]) was 63.3 ± 6.9 µM, the IC50 (DUSP5 PD [3]; [12]) was 37.6 ± 4.5 µM and the LD50 [4] was greater than 10 mmol/kg. The Ki (DUSP5 PD [2]) was 43 µM, the kinact (DUSP5 PD [2]) was 0.0002 s⁻¹ and the “fold less effective than merbromin (time-dependent inhibition)” value (DUSP5 PD [2]) was “roughly 10 fold”. For the same molecule, the “Inhibitor mechanism” value (DUSP5 PD [2]; with 1 mM DTT) was “single-step”, the kinact/KI (DUSP5 PD [2]; [7]) was 0.9 ± 0.13 M⁻¹ s⁻¹ and the “Inhibitor mechanism” value (DUSP5 PD [2]; without DTT) was “two-step”. It also gave a kinact/KI (DUSP5 PD [2]; without DTT, fit shown in Fig. 5c/6c) of 6.6 M⁻¹ s⁻¹, a kinact/KI (DUSP5 PD [2]; [8]) of 6.06 ± 2.43 M⁻¹ s⁻¹ and an IC50 [5] of 12.7 ± 3 µM.
In the case of `O=C1OC2(c3ccccc31)c1cc(I)c(O)c(I)c1Oc1c2cc(I)c(O)c1I` [Erythrosin B, 2’,4’,5’,7’-tetraiodofluorescein], the “spectral shift upon addition” value (DUSP5 PD [1]; with 1 mM DTT) is reported as “not diminished”, the “spectral shift upon addition” value (DUSP5 PD [1]; without DTT) is reported as “spectrally shifted” and the steady-state inhibition mechanism (DUSP5 PD [6]) is reported as “competitive inhibitor”. The “fold less effective than merbromin (time-dependent inhibition)” value (DUSP5 PD [2]) was “roughly 10 fold”, the “Inhibitor mechanism” value (DUSP5 PD [2]; with 1 mM DTT) was “single-step” and the kinact/KI (DUSP5 PD [2]; [7]) was 4.13 ± 0.13 M⁻¹ s⁻¹. For the same molecule, the “Inhibitor mechanism” value (DUSP5 PD [2]; without DTT) was “single-step” and the kinact/KI (DUSP5 PD [2]; [8]) was 4.65 ± 0.71 M⁻¹ s⁻¹.
In the case of `CN1CCC2(C)c3cc(O)ccc3N(C)C12.O=C(O)/C=C/C(=O)O` (stereo not drawn) [Eseroline fumarate salt], the “inhibitory activity with DUSP5 in library screen” value (GST-DUSP5) is reported as “showed inhibitory activity”.
With `O=C1OC2(c3ccc(O)cc3Oc3cc(O)ccc32)c2ccccc21` [Fluorescein] the “spectral shift upon addition” value (DUSP5 PD [1]; with 1 mM DTT) was “no spectral differences”, the “spectral shift upon addition” value (DUSP5 PD [1]; without DTT) was “no spectral differences” and the IC50 (DUSP5 PD [3]) was greater than 300 µM. For the same molecule, the IC50 (DUSP5 PD [3]; [9]) was greater than 300 µM, the IC50 (DUSP5 PD [3]; [10]) was greater than 300 µM and the IC50 (DUSP5 PD [3]; [11]) was greater than 300 µM. For the same molecule, the IC50 (DUSP5 PD [3]; [12]) was greater than 300 µM and the “inhibition of DUSP5 PD activity” value (DUSP5 PD [3]; concentrations up to 300 μM) was “did not inhibit”.
With `N[C@@H](Cc1ccc(O)c(O)c1)C(=O)O` [Levodopa] the “inhibitory activity with DUSP5 in library screen” value (GST-DUSP5) was “showed inhibitory activity”.
